Assay results from ChEMBL document CHEMBL1124174, “Substituted benzamides. 1. Potential nondopaminergic antagonists of chemotherapy-induced nausea and emesis” (J Med Chem, 1988).
Where “and” joins values, the source holds several entries; their conditions need not be identical. Equal entries are not always repeated.

What was measured:
[1] = target: D(2) dopamine receptor (Canis lupus familiaris) (UniProt Q9GJU1); assay: In vivo antagonism activity against dopamine D2 receptor was measured as emesis in dog when administered subcutaneously; type: functional, organism-based
Mustela putorius furo [2] = assay: In vivo antagonism of cisplatin-induced emesis in ferret measured as percentage protection for twice the dose of 3 mg/kg and in 3 ferrets; type: functional
Method in brief: (§1)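 Nonfasted castrated male Fitch ferrets (1–1.5 kg) had jugular catheters implanted ≥48 h earlier under anesthesia. Compounds or saline were given iv twice, 5 min before and 90 min after cisplatin (12 mg/kg iv; 12 mg/mL in warm 0.9% saline). Emesis was observed up to 4 h; events within 1 min counted as one episode. Results were given as mean emetic episodes and % protection versus a pooled historical/concurrent control. t test versus saline.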

D(2) dopamine receptor = D(2) dopamine receptor (Rattus norvegicus, UniProt P61169); assay: In vitro antagonistic activity against Dopamine receptor D2 was evaluated for the inhibition of [3H]spiperone binding
Method in brief: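 Rat striatal membranes were prepared by differential centrifugation in 50 mM Tris pH 7.4 at 4 °C. Membrane protein (10 mg) was incubated 15 min at 37 °C with 0.1 nM [3H]spiperone and varying competitor concentrations. Buffer: 50 mM Tris HCl pH 7.5, 0.1% ascorbic acid, pargyline, 120 mM NaCl, 5 mM KCl, 2 mM CaCl2, 1 mM MgCl2. (+)-Butaclamol defined nonspecific binding. Bound ligand was collected by filtration and scintillation counted. IC50 by log-logit regression.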

[3] = target: D(2) dopamine receptor (Rattus norvegicus) (UniProt P61169); assay: In vivo antagonism activity against D2 receptor was measured as stereotypy in rat when administered subcutaneously; type: functional, organism-based
Method in brief: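 Male Long Evans rats (275 g) were dosed sc in dilute aqueous HCl (pH 4.5-5.5) 30 min before apomorphine (1 mg/kg sc).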

[4] = target: D(2) dopamine receptor (Rattus norvegicus) (UniProt P61169); assay: In vivo antagonistic activity against dopamine D2 receptor was measured as catalepsy in rat when administered subcutaneously; type: functional, organism-based
Method in brief: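 Male Long Evans rats (275 g) received graded sc doses in dilute aqueous HCl (pH 4.5-5.5). They were observed 180 min for catalepsy, scored when the animal stayed stationary ≥15 s on a four-cork template.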

Mustela putorius furo [5] = assay: In vivo antagonism of cisplatin-induced emesis in ferret measured as emetic episodes, twice the dose of 3 mg/kg and in 3 ferrets; type: functional; method in brief: as §1
Mustela putorius furo [6] = assay: In vivo antagonism of cisplatin-induced emesis in ferret measured as emetic episodes, twice the dose of 1 mg/kg and in 3 ferrets; type: functional; method in brief: as §1
Mustela putorius furo [7] = assay: In vivo antagonism of cisplatin-induced emesis in ferret measured as percentage protection for twice the dose of 1 mg/kg and in 3 ferrets; type: functional; method in brief: as §1
Canis familiaris [8] = assay: In vivo antagonism of cisplatin-induced emesis in dog measured as emetic episodes, twice the dose of 1 mg/kg in 2 dogs; type: functional, Canis lupus familiaris
Method in brief: (§2)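 Nonfasted mature male or female beagles were dosed sc twice, 30 min before and 120 min after cisplatin (3 mg/kg iv; 3 mg/mL in warm 0.9% saline, used immediately). Emesis was observed up to 5 h; events within 2 min counted as one episode. Results were given as mean emetic episodes and % protection versus a dynamic control (historical and concurrent saline means pooled). t test versus saline.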

Canis familiaris [9] = assay: In vivo antagonism of cisplatin-induced emesis in dog measured as percentage protection for twice the dose of 1 mg/kg in 2 dogs; type: functional, Canis lupus familiaris; method in brief: as §2

Chain of D(2) dopamine receptor (P61169 whole entry): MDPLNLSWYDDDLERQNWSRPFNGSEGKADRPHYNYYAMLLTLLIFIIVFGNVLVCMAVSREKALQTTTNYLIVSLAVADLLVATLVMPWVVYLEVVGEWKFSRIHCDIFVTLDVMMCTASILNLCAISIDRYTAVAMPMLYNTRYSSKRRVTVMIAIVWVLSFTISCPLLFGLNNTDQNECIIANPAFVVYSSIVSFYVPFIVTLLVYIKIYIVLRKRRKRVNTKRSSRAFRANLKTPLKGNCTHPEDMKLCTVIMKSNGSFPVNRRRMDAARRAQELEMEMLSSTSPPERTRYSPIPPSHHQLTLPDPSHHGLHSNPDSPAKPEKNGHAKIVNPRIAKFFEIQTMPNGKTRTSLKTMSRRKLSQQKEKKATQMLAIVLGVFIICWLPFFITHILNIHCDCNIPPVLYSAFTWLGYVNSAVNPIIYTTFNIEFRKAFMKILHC
Chain of D(2) dopamine receptor (Rattus norvegicus) (P61169 whole entry): as above
Chain of D(2) dopamine receptor (Canis lupus familiaris) (Q9GJU1 whole entry): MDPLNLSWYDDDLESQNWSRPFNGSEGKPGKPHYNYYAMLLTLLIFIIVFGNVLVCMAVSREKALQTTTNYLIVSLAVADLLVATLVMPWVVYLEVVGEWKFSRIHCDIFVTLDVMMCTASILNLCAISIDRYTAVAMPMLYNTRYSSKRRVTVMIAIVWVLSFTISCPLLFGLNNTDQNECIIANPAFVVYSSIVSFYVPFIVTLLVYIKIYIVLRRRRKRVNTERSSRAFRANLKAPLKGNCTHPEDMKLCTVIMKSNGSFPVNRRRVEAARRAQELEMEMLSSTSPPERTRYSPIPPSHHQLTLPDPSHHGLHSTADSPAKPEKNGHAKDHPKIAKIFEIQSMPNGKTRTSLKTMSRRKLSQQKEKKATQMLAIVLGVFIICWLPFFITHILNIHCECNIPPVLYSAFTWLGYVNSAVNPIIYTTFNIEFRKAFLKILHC

Structure (SMILES) | IC50 (D(2) dopamine receptor) [nM] | ED50 [3] [mg/kg] | ED50 [1] [mg/kg] | Protection (Mustela putorius furo [2]) [%] | ED50 [4] [mg/kg] | Emetic episodes (Mustela putorius furo [5]) | Emetic episodes (Mustela putorius furo [6]) | Protection (Mustela putorius furo [7]) [%] | Emetic episodes (Canis familiaris [8]) | Protection (Canis familiaris [9]) [%] | Emetic episodes (Mustela putorius furo [5]; 3 mg/kg) | Protection (Mustela putorius furo [7]; 1 mg/kg) | Protection (Mustela putorius furo [6]) [%]
CCN(CC)CCNC(=O)c1cc(Cl)c(N)cc1OCC(=O)c1cccs1 | > 1000 | > 40 | – | 95 | > 40 | 0.3 | – | – | 3 | 75 | – | – | –
CCN(CC)CCNC(=O)c1cc(Cl)c(N)cc1OCCO | > 1000 | > 40 | > 3 | 68 | > 40 | 2.3 | – | – | 3 | 76 | – | – | –
CCN(CC)CCNC(=O)c1cc(Cl)c(N)cc1OCC(O)Cc1ccccc1 (centres undefined) | > 1000 | > 40 | > 3 | – | > 40 | – | 3.3 | 54 | – | – | – | – | –
C=CCN1CCCC1CNC(=O)c1cc2[nH]nnc2cc1OC (centres undefined) [ALIZAPRIDE] | 200 | – | – | – | – | – | – | – | – | – | – | – | –
CCN(CC)CCN(C)C(=O)c1cc(Cl)c(N)cc1O.Cl | > 1000 | > 40 | > 3 | 30 | > 40 | 5 | – | – | – | – | – | – | –
CCN1CCCNC(=O)c2cc(Cl)c(N)cc2OCCOCC1 | > 1000 | – | > 3 | 0 | > 40 | 11.7 | – | – | – | – | – | – | –
CCN(CC)CCNC(=O)c1cc(Cl)c(N)cc1OCCOC | > 1000 | > 40 | > 3 | – | > 40 | – | – | – | 1.5 | 88 | 1.7 and 5 | – | –
CCN(CC)CCNC(=O)c1cc(Cl)c(N)cc1OCC1CCCO1 (centres undefined) | > 1000 | > 40 | > 3 | 54 | > 40 | 3.3 | – | – | – | – | – | – | –
CCN(CC)CCNC(=O)c1cc(Cl)c(N)cc1OCC(C)(C)O | > 1000 | > 40 | > 3 | – | > 40 | 1.3 | 3 | – | – | – | – | 84% and 57% | –
CCN(CC)CCNC(=O)c1cc(Cl)c(N)cc1OC1CCCC[C@@H]1O (some centres undefined) | > 1000 | > 40 | > 3 | 60 | > 40 | 3 | – | – | 4 | 66 | – | – | –
CCN(CC)CCN1CCOc2cc(N)c(Cl)cc2C1=O | > 1000 | > 40 | > 3 | – | > 40 | – | 6 | 14 | – | – | – | – | –
CCN(CC)CCNC(=O)c1cc(Cl)c(N)cc1OCc1ccccc1 | > 1000 | > 40 | > 1 | – | > 40 | – | – | – | – | – | – | – | –
C=CCN1CCCC1CNC(=O)c1cc2nn[nH]c2cc1OC(C)C(C)=O (centres undefined) | > 1000 | > 40 | > 3 | 21 | > 40 | 5.7 | – | – | – | – | – | – | –
CCN(CC)CCNC(=O)c1cc(Cl)c(N)cc1OC(C)C(C)O (stereo in doubt; 8g) | – | > 40 | > 3 | – | > 40 | – | – | – | – | – | – | – | –
CCN(CC)CCNC(=O)c1cc(Cl)c(N)cc1OCC1OCCO1 | > 1000 | > 40 | > 3 | 67 | > 40 | 2.3 | 4 | – | – | – | – | – | 43
CCN(CC)CCNC(=O)c1cc(Cl)c(N)cc1OCC(O)COC (centres undefined) | > 1000 | > 40 | > 3 | 54 | > 40 | 3.3 | – | – | – | – | – | – | –
CCN1CCCCCOc2cc(N)c(Cl)cc2C(=O)NCCC1 | 7.7 | 10 | > 3 | 67 | > 40 | 2.3 | – | – | – | – | – | – | –

Further lines, with some results ahead:

IC50 (D(2) dopamine receptor) [nM] | ED50 [3] [mg/kg] | Structure (SMILES) | ED50 [1] [mg/kg] | Protection (Mustela putorius furo [2]) [%] | ED50 [4] [mg/kg] | Emetic episodes (Mustela putorius furo [5]) | Emetic episodes (Mustela putorius furo [6]) | Protection (Mustela putorius furo [7]) [%] | Emetic episodes (Canis familiaris [8]) | Protection (Canis familiaris [9]) [%] | Emetic episodes (Mustela putorius furo [5]; 3 mg/kg) | Protection (Mustela putorius furo [7]; 1 mg/kg) | Protection (Mustela putorius furo [6]) [%]
> 1000 | > 40 | CCN(CC)CCNC(=O)c1cc(Cl)c(N)cc1OCC(=O)OC | > 3 | 30 | > 40 | 5 | – | – | – | – | – | – | –
> 1000 | > 40 | CCN(CC)CCNC(=O)c1cc(Cl)c(N)cc1OCc1ccccn1 | > 3 | 86 | > 40 | 1 | 2.3 | 67 | – | – | – | – | –
> 1000 | > 40 | CCN(CC)CCN(C)C(=O)c1cc(Cl)c(N)cc1OC | > 3 | 0 | > 40 | 8.7 | – | – | – | – | – | – | –
> 1000 | > 40 | CCN(CC)CCNC(=O)c1cc(Cl)c(N)c2c(C)c(C)oc12 | > 3 | 53 | > 40 | 3.3 | – | – | – | – | – | – | –
> 1000 | > 40 | CCN(CC)CCNC(=O)c1cc(Cl)c(N)cc1OC(C)/C(C)=N/O (centres undefined) | > 3 | – | > 40 | – | 4.3 | 44 | – | – | – | – | –
– | > 40 | CCN(CC)CCNC(=O)c1cc(Cl)c(N)cc1OC[C@@H](C)O (stereo in doubt; 8e) | > 3 | – | > 40 | – | – | – | – | – | – | – | –
> 1000 | > 40 | CCN(CC)CCNC(=O)c1cc(Cl)c(N)cc1OCc1cc(C)no1 | > 3 | 72 | > 40 | 2 | – | – | – | – | – | – | –
> 1000 | > 40 | CCN(CC)CCNC(=O)c1cc(Cl)c(N)cc1OCC(O)CO (centres undefined) | > 3 | 10 | > 40 | 6.3 | – | – | – | – | – | – | –
– | > 40 | C=CCN1CCCC1CNC(=O)c1cc2nn[nH]c2cc1O (centres undefined) | > 3 | 0 | > 40 | 8 | – | – | – | – | – | – | –
– | > 40 | CCN(CC)CCNC(=O)c1cc(Cl)c(N)cc1OC[C@@H](C)O (stereo in doubt; 8f) | > 3 | – | > 40 | – | – | – | – | – | – | – | –
> 1000 | > 40 | CCN(CC)CCNC(=O)c1cc(Cl)c(N)cc1OCC1CO1 (centres undefined) | > 3 | 44 | > 40 | 4.7 | – | – | – | – | – | – | –
> 1000 | > 40 | C/C=C/COc1cc(N)c(Cl)cc1C(=O)NCCN(CC)CC | > 3 | 90 | > 40 | 0.7 | – | – | 2.5 | 80 | – | – | –
– | > 40 | CCN(CC)CCNC(=O)c1cc(Cl)c(N)cc1OC(C)C(C)O (stereo in doubt; 8g,h) | – | – | > 40 | – | – | – | – | – | – | – | –
> 1000 | > 40 | CCN(CC)CCC[S+]([O-])c1cc(Cl)c(N)cc1OC (centres undefined) | > 1 | 70 | > 40 | 2 | – | – | – | – | – | – | –
> 1000 | > 40 | CCN(CC)CCNC(=O)c1cc(Cl)c(N)cc1OCCC1(C)OCCO1 | > 3 | 80 | > 40 | 1.3 | – | – | – | – | – | – | –
> 1000 | – | C=CCN1CCCC1CNC(=O)c1cc2[nH]nnc2cc1O (centres undefined) | – | – | – | – | – | – | – | – | – | – | –
> 1000 | > 40 | C=CCC(Oc1cc(N)c(Cl)cc1C(=O)NCCN(CC)CC)C(C)=O (centres undefined) | > 3 | 68 | > 40 | 2.3 | 1.7 | – | 6 | 52 | – | – | 76
– | > 40 | CCN(CC)CCNC(=O)c1cc(Cl)c(N)cc1OC(C)C(C)O (stereo in doubt; 8h) | > 3 | – | > 40 | – | – | – | – | – | – | – | –
> 1000 | > 40 | CCN(CC)CCNC(=O)c1cc(Cl)c(N)cc1OC/C(C)=N/O | > 3 | 100 | > 40 | 0 | – | – | 2.5 | 79 | – | – | –
> 1000 | > 40 | CCN(CC)CCNC(=O)c1cc(Cl)c(N)cc1OCC1=NCCN1 | > 3 | 86 | > 40 | 1 | – | – | 1.5 | 88 | – | – | –
> 1000 | > 40 | CCN(CC)CCNC(=O)c1cc(Cl)c(N)cc1OCC1(C)CO1 (centres undefined) | > 3 | 53 | > 40 | 3.3 | – | – | – | – | – | – | –
